# Laboratory results from ChEMBL document CHEMBL2046381, “Defining the mechanism of action and enzymatic selectivity of psammaplin A against its epigenetic targets” (J Med Chem, 2012).
# Calls of active or inactive are those of the source.
# Tested on: not listed separately
# Assay: Growth inhibition of human WI38 cells after 96 hrs by sulphorhodamine B assay
# Assay type: cell-based
# Conditions: WI-38 cells
# Outline: (§1)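 SRB growth assay; MCF7 and WI38 seeded 4000 cells/well, A549 2000 cells/well, attached overnight, then exposed to freshly made drug solutions (0.1 to 50 μM) for 96 h. Fixed with cold 10% TCA, stained with 0.4% SRB; absorbance at 540 nm as percent of untreated control, IC50 from mean absorbance.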
row,Structure (SMILES),GI50 at 96 h
1,O=C(NCCS)/C(Cc1ccc(F)c(Br)c1)=N/O,7720 nM
2,CO/N=C(\Cc1ccc(O)c(Br)c1)C(=O)NCCSC,> 50000 nM
3,O=C(NCCSSCCNC(=O)/C(Cc1ccccc1)=N/O)/C(Cc1ccccc1)=N/O,> 50000 nM
4,COc1cc(C/C(=N\O)C(=O)NCCSSCCNC(=O)/C(Cc2cc(Br)c(OC)c(OC)c2)=N/O)cc(Br)c1OC,2140 nM
5,O=C(Cc1ccc(O)c(Br)c1)C(=O)NCCS,42600 nM
6,COc1cc(C/C(=N\O)C(=O)NCCS)cc(Br)c1OC,4310 nM
7,CO/N=C(\Cc1ccc(O)c(Br)c1)C(=O)NCCS,24200 nM
8,COc1ccc(C/C(=N\O)C(=O)NCCS)cc1Br,1130 nM
9,O=C(NCCSSCCNC(=O)/C(Cc1ccc(F)c(Br)c1)=N/O)/C(Cc1ccc(F)c(Br)c1)=N/O,1800 nM

# Molecular target: DNA (cytosine-5)-methyltransferase 1 (Homo sapiens, UniProt P26358)
# Sequence (P26358 whole entry): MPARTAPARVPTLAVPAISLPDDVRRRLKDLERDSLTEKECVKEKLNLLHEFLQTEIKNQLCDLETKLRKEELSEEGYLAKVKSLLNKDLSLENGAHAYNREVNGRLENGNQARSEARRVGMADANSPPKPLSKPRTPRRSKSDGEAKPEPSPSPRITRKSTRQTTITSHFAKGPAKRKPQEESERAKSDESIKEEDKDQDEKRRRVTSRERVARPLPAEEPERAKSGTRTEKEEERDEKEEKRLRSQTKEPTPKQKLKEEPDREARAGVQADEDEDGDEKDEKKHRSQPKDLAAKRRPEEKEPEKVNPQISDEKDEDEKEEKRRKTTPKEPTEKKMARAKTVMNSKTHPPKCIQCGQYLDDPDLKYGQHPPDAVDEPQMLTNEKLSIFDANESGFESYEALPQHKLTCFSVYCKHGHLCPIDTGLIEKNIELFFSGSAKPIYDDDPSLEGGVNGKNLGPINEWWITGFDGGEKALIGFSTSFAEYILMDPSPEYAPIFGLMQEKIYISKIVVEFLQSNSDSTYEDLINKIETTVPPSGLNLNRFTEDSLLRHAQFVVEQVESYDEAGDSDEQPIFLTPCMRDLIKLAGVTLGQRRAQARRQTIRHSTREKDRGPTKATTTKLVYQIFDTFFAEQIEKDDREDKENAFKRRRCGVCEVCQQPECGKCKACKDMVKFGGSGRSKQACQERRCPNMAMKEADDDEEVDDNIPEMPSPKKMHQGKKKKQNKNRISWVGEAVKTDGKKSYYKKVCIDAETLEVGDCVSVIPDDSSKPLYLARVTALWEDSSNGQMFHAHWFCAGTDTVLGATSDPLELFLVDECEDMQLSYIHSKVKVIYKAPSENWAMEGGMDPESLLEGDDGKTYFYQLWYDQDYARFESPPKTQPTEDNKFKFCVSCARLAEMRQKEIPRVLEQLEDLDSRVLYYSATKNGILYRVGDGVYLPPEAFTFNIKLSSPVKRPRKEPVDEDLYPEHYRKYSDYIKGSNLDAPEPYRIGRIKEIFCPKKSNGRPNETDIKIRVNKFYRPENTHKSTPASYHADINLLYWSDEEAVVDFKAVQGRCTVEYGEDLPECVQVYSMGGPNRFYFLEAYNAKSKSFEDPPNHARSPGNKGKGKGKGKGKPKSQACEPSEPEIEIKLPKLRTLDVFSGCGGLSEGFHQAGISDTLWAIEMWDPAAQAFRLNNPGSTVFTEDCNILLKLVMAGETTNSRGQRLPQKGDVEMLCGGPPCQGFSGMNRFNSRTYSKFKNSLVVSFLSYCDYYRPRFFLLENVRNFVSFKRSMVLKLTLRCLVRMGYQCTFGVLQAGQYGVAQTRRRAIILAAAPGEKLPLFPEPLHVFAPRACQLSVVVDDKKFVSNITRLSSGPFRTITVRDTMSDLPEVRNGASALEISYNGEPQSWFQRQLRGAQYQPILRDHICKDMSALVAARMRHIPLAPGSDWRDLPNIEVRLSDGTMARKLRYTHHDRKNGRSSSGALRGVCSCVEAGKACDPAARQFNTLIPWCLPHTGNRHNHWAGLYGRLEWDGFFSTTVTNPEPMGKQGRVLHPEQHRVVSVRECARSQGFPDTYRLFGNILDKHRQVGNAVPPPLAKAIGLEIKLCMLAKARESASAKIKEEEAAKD
# Assay: Inhibition of full length N-terminal His6-tagged human DNMT1 at 120 uM after 1 hr by fluorescence analysis
# Conditions: not given
# Outline: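 Baculovirus-expressed DNMT1 (80 nM final) with SAM (10 μM final) and hemimethylated hairpin oligo (125 nM final) in MOPS buffer pH 6.5 with 1 mM DTT, 1 h room temperature. Stopped with Gla1 plus 125 μM SAH, developed 7 h; fluorescence Ex 485/Em 520 nm. Thiols made in situ by TCEP reduction; no SAM as full-inhibition control.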
row,inhibition,Structure (SMILES)
1,inactive,O=C(NCCS)/C(Cc1ccc(F)c(Br)c1)=N/O
2,inactive,COc1cc(C/C(=N\O)C(=O)NCCS)cc(Br)c1OC
3,inactive,CO/N=C(\Cc1ccc(O)c(Br)c1)C(=O)NCCS
4,inactive,COc1ccc(C/C(=N\O)C(=O)NCCS)cc1Br

# Tested on: A549
# Assay: Growth inhibition of human A549 cells after 96 hrs by sulphorhodamine B assay
# Assay type: functional
# Conditions: A549, 96 h
# Outline: as §1
row,Structure (SMILES),GI50
1,CO/N=C(\Cc1ccc(O)c(Br)c1)C(=O)NCCSC,> 50000 nM
2,O=C(NCCSSCCNC(=O)/C(Cc1ccccc1)=N/O)/C(Cc1ccccc1)=N/O,16300 nM
3,O=C(Cc1ccc(O)c(Br)c1)C(=O)NCCS,43000 nM
4,O=C(NCCSSCCNC(=O)/C(Cc1ccc(F)c(Br)c1)=N/O)/C(Cc1ccc(F)c(Br)c1)=N/O,2730 nM

# Continued, values first:
row,GI50,Structure (SMILES)
1,6240 nM,O=C(NCCS)/C(Cc1ccc(F)c(Br)c1)=N/O
2,2510 nM,COc1cc(C/C(=N\O)C(=O)NCCSSCCNC(=O)/C(Cc2cc(Br)c(OC)c(OC)c2)=N/O)cc(Br)c1OC
3,4400 nM,COc1cc(C/C(=N\O)C(=O)NCCS)cc(Br)c1OC
4,10600 nM,CO/N=C(\Cc1ccc(O)c(Br)c1)C(=O)NCCS
5,160 nM,COc1ccc(C/C(=N\O)C(=O)NCCS)cc1Br

# Tested on: MCF7
# Assay: Growth inhibition of human MCF7 cells after 96 hrs by sulphorhodamine B assay
# Assay type: functional
# Conditions: MCF7, 96 h
# Outline: as §1
row,Structure (SMILES),GI50
1,CO/N=C(\Cc1ccc(O)c(Br)c1)C(=O)NCCSC,> 50000 nM
2,O=C(NCCSSCCNC(=O)/C(Cc1ccccc1)=N/O)/C(Cc1ccccc1)=N/O,11100 nM
3,O=C(Cc1ccc(O)c(Br)c1)C(=O)NCCS,35400 nM
4,O=C(NCCSSCCNC(=O)/C(Cc1ccc(F)c(Br)c1)=N/O)/C(Cc1ccc(F)c(Br)c1)=N/O,1000 nM

# The remaining lines, values ahead:
row,GI50,Structure (SMILES)
1,2870 nM,O=C(NCCS)/C(Cc1ccc(F)c(Br)c1)=N/O
2,720 nM,COc1cc(C/C(=N\O)C(=O)NCCSSCCNC(=O)/C(Cc2cc(Br)c(OC)c(OC)c2)=N/O)cc(Br)c1OC
3,2250 nM,COc1cc(C/C(=N\O)C(=O)NCCS)cc(Br)c1OC
4,19300 nM,CO/N=C(\Cc1ccc(O)c(Br)c1)C(=O)NCCS
5,610 nM,COc1ccc(C/C(=N\O)C(=O)NCCS)cc1Br

# Molecular target: T1, Protein deacetylase HDAC6 (Homo sapiens, UniProt Q9UBN7)
# T1 sequence (Q9UBN7 whole entry): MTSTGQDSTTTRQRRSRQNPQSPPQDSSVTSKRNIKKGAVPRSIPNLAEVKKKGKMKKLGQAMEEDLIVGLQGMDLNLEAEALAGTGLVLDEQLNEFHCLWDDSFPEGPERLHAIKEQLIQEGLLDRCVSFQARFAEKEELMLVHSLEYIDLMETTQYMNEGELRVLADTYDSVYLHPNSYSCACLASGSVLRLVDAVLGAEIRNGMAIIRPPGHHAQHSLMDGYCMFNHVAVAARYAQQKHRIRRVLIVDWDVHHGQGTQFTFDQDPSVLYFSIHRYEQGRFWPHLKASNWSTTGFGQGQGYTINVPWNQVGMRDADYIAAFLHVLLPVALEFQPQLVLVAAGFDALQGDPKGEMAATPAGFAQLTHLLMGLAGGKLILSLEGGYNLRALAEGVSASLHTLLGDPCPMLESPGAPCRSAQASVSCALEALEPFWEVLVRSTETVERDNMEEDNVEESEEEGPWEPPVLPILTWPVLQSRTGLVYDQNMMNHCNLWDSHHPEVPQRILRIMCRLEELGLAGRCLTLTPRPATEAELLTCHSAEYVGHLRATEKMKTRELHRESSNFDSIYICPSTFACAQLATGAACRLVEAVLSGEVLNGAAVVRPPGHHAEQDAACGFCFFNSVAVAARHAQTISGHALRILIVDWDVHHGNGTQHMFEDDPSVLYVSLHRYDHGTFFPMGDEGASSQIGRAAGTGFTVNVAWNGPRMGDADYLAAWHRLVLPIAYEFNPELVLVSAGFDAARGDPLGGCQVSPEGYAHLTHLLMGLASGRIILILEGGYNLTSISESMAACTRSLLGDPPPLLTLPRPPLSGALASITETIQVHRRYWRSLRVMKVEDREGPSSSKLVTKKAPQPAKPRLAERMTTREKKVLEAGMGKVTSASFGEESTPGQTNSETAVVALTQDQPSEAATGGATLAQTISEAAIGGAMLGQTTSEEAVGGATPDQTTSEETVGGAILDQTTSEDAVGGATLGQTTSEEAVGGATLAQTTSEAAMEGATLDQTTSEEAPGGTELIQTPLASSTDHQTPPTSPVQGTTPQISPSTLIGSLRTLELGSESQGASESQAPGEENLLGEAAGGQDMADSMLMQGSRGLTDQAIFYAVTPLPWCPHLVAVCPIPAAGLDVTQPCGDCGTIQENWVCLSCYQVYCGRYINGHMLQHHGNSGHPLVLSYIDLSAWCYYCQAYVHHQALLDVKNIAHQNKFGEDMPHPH
# Assay: Inhibition of human recombinant HDAC6 using Boc-lys(Ac)-AMC as substrate preincubated for 20 mins with substrate measured after 60 mins by fluorescence analysis
# Conditions: not given
row,Structure (SMILES),IC50
1,CO/N=C(\Cc1ccc(O)c(Br)c1)C(=O)NCCSC,> 50000 nM
2,O=C(Cc1ccc(O)c(Br)c1)C(=O)NCCS,1000 nM

# More lines, now with the values ahead:
row,IC50,Structure (SMILES)
1,640 nM,O=C(NCCS)/C(Cc1ccc(F)c(Br)c1)=N/O
2,510 nM,COc1cc(C/C(=N\O)C(=O)NCCS)cc(Br)c1OC
3,220 nM,CO/N=C(\Cc1ccc(O)c(Br)c1)C(=O)NCCS
4,3200 nM,COc1ccc(C/C(=N\O)C(=O)NCCS)cc1Br

# Molecular target: Histone deacetylase 1 (Homo sapiens, UniProt Q13547)
# Sequence (Q13547 whole entry): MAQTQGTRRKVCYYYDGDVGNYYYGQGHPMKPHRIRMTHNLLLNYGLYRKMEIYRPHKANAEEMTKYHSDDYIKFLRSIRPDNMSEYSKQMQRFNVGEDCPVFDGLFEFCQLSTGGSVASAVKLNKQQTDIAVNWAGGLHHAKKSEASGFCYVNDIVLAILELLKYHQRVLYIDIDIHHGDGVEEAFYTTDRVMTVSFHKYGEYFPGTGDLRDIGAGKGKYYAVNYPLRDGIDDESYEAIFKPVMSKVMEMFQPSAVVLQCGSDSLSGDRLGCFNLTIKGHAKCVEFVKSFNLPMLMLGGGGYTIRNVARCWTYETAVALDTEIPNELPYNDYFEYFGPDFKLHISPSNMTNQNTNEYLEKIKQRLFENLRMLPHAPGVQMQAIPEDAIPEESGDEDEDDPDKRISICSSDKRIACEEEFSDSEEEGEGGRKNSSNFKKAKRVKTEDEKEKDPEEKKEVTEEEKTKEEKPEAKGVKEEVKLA
# Assay: Inhibition of human recombinant HDAC1 using Boc-lys(Ac)-AMC as substrate preincubated for 20 mins with substrate measured after 60 mins by fluorescence analysis
# Conditions: not given
row,Structure (SMILES),IC50
1,CO/N=C(\Cc1ccc(O)c(Br)c1)C(=O)NCCSC,11000 nM
2,O=C(Cc1ccc(O)c(Br)c1)C(=O)NCCS,400 nM

# Second part, the compound after the results:
row,IC50,Structure (SMILES)
1,1 nM,O=C(NCCS)/C(Cc1ccc(F)c(Br)c1)=N/O
2,1 nM,COc1cc(C/C(=N\O)C(=O)NCCS)cc(Br)c1OC
3,27 nM,CO/N=C(\Cc1ccc(O)c(Br)c1)C(=O)NCCS
4,1.8 nM,COc1ccc(C/C(=N\O)C(=O)NCCS)cc1Br

# Molecular target: T2, Histone deacetylase-like amidohydrolase (Alcaligenes sp. (strain DSM 11172) (Bordetella sp. (strain FB188))) (UniProt Q70I53)
# T2 sequence (whole entry): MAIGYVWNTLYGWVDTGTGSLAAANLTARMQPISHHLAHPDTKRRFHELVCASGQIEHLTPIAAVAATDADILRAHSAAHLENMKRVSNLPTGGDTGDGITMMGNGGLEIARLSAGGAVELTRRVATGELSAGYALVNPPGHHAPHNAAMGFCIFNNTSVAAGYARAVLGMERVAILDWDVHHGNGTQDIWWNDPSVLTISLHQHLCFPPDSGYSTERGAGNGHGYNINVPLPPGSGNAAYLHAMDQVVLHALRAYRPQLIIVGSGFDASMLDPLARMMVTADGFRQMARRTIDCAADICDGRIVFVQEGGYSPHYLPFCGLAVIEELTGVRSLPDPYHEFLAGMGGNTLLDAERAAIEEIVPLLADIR
# Assay: Inhibition of Bordetella sp. (strain FB188) N-terminus His-tagged HDAH expressed in Escherichia coli BL21 (DE3) up to 100 uM
# Conditions: Alcaligenaceae bacterium FB188
# Outline: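 Recombinant N-terminal His6-tagged HDAH from Bordetella strain FB188, expressed in E. coli BL21, purified on zinc-loaded His-Trap column, eluted with 500 mM imidazole, dialyzed into assay buffer (>98% pure by SDS-PAGE). Tested directly against compounds; thiols generated in situ from disulfides with TCEP.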
row,Structure (SMILES),inhibition
1,CO/N=C(\Cc1ccc(O)c(Br)c1)C(=O)NCCSC,inactive
2,O=C(NCCSSCCNC(=O)/C(Cc1ccccc1)=N/O)/C(Cc1ccccc1)=N/O,inactive
3,O=C(Cc1ccc(O)c(Br)c1)C(=O)NCCS,inactive
4,O=C(NCCSSCCNC(=O)/C(Cc1ccc(F)c(Br)c1)=N/O)/C(Cc1ccc(F)c(Br)c1)=N/O,inactive

# Results, then the compound that gave them:
row,inhibition,Structure (SMILES)
1,inactive,O=C(NCCS)/C(Cc1ccc(F)c(Br)c1)=N/O
2,inactive,COc1cc(C/C(=N\O)C(=O)NCCSSCCNC(=O)/C(Cc2cc(Br)c(OC)c(OC)c2)=N/O)cc(Br)c1OC
3,inactive,COc1cc(C/C(=N\O)C(=O)NCCS)cc(Br)c1OC
4,inactive,CO/N=C(\Cc1ccc(O)c(Br)c1)C(=O)NCCS
5,inactive,COc1ccc(C/C(=N\O)C(=O)NCCS)cc1Br
